The source of these data is ChEMBL document CHEMBL1140875, “DNA photocleavage by porphyrin-polyamine conjugates” (Bioorg Med Chem, 2009).

Series [1] concerns Escherichia coli. The experiment in a line: Induction of DNA photocleavage activity in Escherichia coli pBR322 plasmid assessed as linear DNA form at 10 uM after 90 mins irradiation at 2.5 mW/cm2 by gel electrophoresis. The method in brief:
(§1)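 Supercoiled pBR322 (0.25 µg in 10 µL) in 3 mM Tris–HCl, 0.3 mM EDTA, pH 8.0 at 25 °C, with 10 µM porphyrin. White light at 2.5 mW/cm2 from an 18 W lamp 4 cm away, for 15–120 min. Controls without porphyrin and/or without light. Products run on 0.7% non-denaturing agarose, SYBRsafe stain, transilluminator at 312 nm. Supercoiled, nicked and linear forms quantified as %.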

The subject of series [2] is Escherichia coli. The experiment in a line: Induction of DNA photocleavage activity in Escherichia coli pBR322 plasmid assessed as nicked DNA form at 10 uM by gel electrophoresis. The method in brief: as §1
Series [3] is described as follows: Photostability assessed as residual absorbance at 2.5 mW/cm2 irradiation for 30 mins. It counts as physicochemical. To be noted: read-out: Stability.
For series [4], the system named is Escherichia coli. In words: Induction of DNA photocleavage activity in Escherichia coli pBR322 plasmid assessed as supercoiled DNA form at 10 uM after 120 mins irradiation at 2.5 mW/cm2 by gel electrophoresis. The method in brief:
as §1

In series [5] the test system is Escherichia coli. The experiment in a line: Induction of DNA photocleavage activity in Escherichia coli pBR322 plasmid assessed as nicked DNA form at 10 uM after 60 mins irradiation at 2.5 mW/cm2 by gel electrophoresis. The method in brief: as §1
The subject of series [6] is Escherichia coli. In words: Induction of DNA photocleavage activity in Escherichia coli pBR322 plasmid assessed as nicked DNA form at 10 uM after 120 mins irradiation at 2.5 mW/cm2 by gel electrophoresis. The method in brief:
as §1

Series [7] concerns Escherichia coli. In words: Induction of DNA photocleavage activity in Escherichia coli pBR322 plasmid assessed as nicked DNA form at 10 uM after 15 mins irradiation at 2.5 mW/cm2 by gel electrophoresis. The method in brief:
as §1

Series [8] concerns Escherichia coli. The experiment in a line: Induction of DNA photocleavage activity in Escherichia coli pBR322 plasmid assessed as supercoiled DNA form at 10 uM by gel electrophoresis.
Series [9] in a line: Photostability assessed as residual absorbance at 2.5 mW/cm2 irradiation for 45 mins. It counts as physicochemical. To be noted: read-out: Stability.
For series [10], the system named is Escherichia coli. In words: Induction of DNA photocleavage activity in Escherichia coli pBR322 plasmid assessed as nicked DNA form at 10 uM after 30 mins irradiation at 2.5 mW/cm2 by gel electrophoresis. The method in brief:
as §1

Series [11] deals with Escherichia coli. In words: Induction of DNA photocleavage activity in Escherichia coli pBR322 plasmid assessed as linear DNA form at 10 uM after 60 mins irradiation at 2.5 mW/cm2 by gel electrophoresis. In outline: as §1
A short description of series [12]: Photostability assessed as residual absorbance at 2.5 mW/cm2 irradiation for 15 mins. It counts as physicochemical. Particulars: read-out: Stability.
Series [13] in a line: Photostability assessed as residual absorbance at 2.5 mW/cm2 irradiation for 60 mins. The class given is physicochemical. To be noted: read-out: Stability.
The nature of series [14]: Lipophilicity, log P of the compound. It counts as physicochemical. Particulars: octanol/water. In outline:
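1-Octanol/water partition at 25 °C with equal 3 mL phases and dye at 300 µM. Mixture vortexed and centrifuged. Aqueous and organic aliquots each diluted into MeOH, and dye concentration in each phase measured by absorption spectroscopy.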

Series [15] relates to Escherichia coli. The experiment in a line: Induction of DNA photocleavage activity in Escherichia coli pBR322 plasmid assessed as supercoiled DNA form at 10 uM after 30 mins irradiation at 2.5 mW/cm2 by gel electrophoresis. The method in brief:
as §1

The test system of series [16] is Escherichia coli. In words: Induction of DNA photocleavage activity in Escherichia coli pBR322 plasmid assessed as nicked DNA form at 10 uM after 90 mins irradiation at 2.5 mW/cm2 by gel electrophoresis. The method in brief: as §1
The test system of series [17] is Escherichia coli. The experiment in a line: Induction of DNA photocleavage activity in Escherichia coli pBR322 plasmid assessed as supercoiled DNA form at 10 uM after 15 mins irradiation at 2.5 mW/cm2 by gel electrophoresis. The method in brief: as §1
Series [18] concerns Escherichia coli. The experiment in a line: Induction of DNA photocleavage activity in Escherichia coli pBR322 plasmid assessed as supercoiled DNA form at 10 uM after 60 mins irradiation at 2.5 mW/cm2 by gel electrophoresis. In outline: as §1
Series [19] relates to Escherichia coli. The experiment in a line: Induction of DNA photocleavage activity in Escherichia coli pBR322 plasmid assessed as supercoiled DNA form at 10 uM after 90 mins irradiation at 2.5 mW/cm2 by gel electrophoresis. The method in brief:
as §1

The test system of a further series is DNA. In words: Binding affinity to calf thymus DNA at 4 uM in phosphate buffer of pH 7.4 by UV-vis spectroscopy. Particulars: Bos taurus. It counts as nucleic-acid assay. The method in brief:
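Porphyrin held at 4 × 10^-6 M in PBS pH 7.4 and read by UV–vis at the Soret maximum. Calf thymus DNA titrated in at base-pair concentrations from 1.2 × 10^-6 to 1.2 × 10^-5 M, base pair/porphyrin ratio 0.2 to 3. Change in the Soret band followed.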

A short description of series [20]: Induction of singlet oxygen production at 1 uM after irradiation at 10 mW/cm2 in presence of 1,3-diphenylisobenzofuran. The class given is physicochemical. In outline:
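Photosensitizer at 10^-6 M with DPBF at 6 × 10^-5 M in DMF/H2O (9/1). Illuminated at room temperature for 30 min with two 30 W white bulbs, 10 mW/cm2. DPBF absorbance decay read at 415 nm every 3 min.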

Series [21] concerns Escherichia coli. The experiment in a line: Induction of DNA photocleavage activity in Escherichia coli pBR322 plasmid assessed as linear DNA form at 10 uM after 120 mins irradiation at 2.5 mW/cm2 by gel electrophoresis. In outline:
as §1

Active and inactive are the calls of the source. No cut-off for these calls is given here.

For orientation: logP means the decadic logarithm of the partition coefficient of the neutral form, usually between octanol and water. Low values mean lower lipophilicity, high ones higher lipophilicity. Regarding `NCCCNCCCCN(CCCN)C(=O)CCCCNC(=O)c1ccc(-c2c3nc(c(-c4ccc(C(=O)NCCCCC(=O)N(CCCN)CCCCNCCCN)cc4)c4ccc([nH]4)c(-c4ccc(C(=O)NCCCCC(=O)N(CCCN)CCCCNCCCN)cc4)c4nc(c(-c5ccc(C(=O)NCCCCC(=O)N(CCCN)CCCCNCCCN)cc5)c5ccc2[nH]5)C=C4)C=C3)cc1`, the Activity amounted to 9% in the series on Escherichia coli [1]; 15% in the series on Escherichia coli [2]; 11% in the series with Escherichia coli [4]; 51% in the series with Escherichia coli [5]; 75% in the series on Escherichia coli [6]; 34% with Escherichia coli [7]. Further, the Activity was 85% in the series with Escherichia coli [8]; 43% in the series on Escherichia coli [10]; 8% in the series on Escherichia coli [11]; 57% with Escherichia coli [15]; 53% in the series on Escherichia coli [16]; 66% with Escherichia coli [17]. Also, the Activity was 40% with Escherichia coli [18], 38% with Escherichia coli [19], “Active” in series [20] and 15% in the series with Escherichia coli [21]. Further, the remaining at 0.5 h in series [3] turned out to be 100%. Besides, the remaining at 0.75 h in [9] amounted to 99%. Further, the remaining at 0.25 h in series [12] came to 100%. Moreover, the remaining at 1 h in series [13] was found to be 97%. Besides, in series [14], the logP was -2.83. In addition, in the series with DNA, the outcome was Active.
Regarding `Cc1cc(C)c(-c2c3nc(c(-c4ccc(C(=O)NCCCCC(=O)N(CCCN)CCCCN)cc4)c4ccc([nH]4)c(-c4c(C)cc(C)cc4C)c4nc(c(-c5ccc(C(=O)NCCCCC(=O)N(CCCN)CCCCN)cc5)c5ccc2[nH]5)C=C4)C=C3)c(C)c1`, the Activity turned out to be 27% with Escherichia coli [2]; 78% in the series on Escherichia coli [4]; 28% with Escherichia coli [5]; 22% in the series with Escherichia coli [6]; 27% in the series with Escherichia coli [7]; 73% with Escherichia coli [8]. For the same compound, the Activity with Escherichia coli [10] was 25%; in the series with Escherichia coli [15], 75%; with Escherichia coli [16], 29%; in the series with Escherichia coli [17], 73%; in the series on Escherichia coli [18], 72%; in the series on Escherichia coli [19], 71%. The result in series [20] was Active. Besides, the remaining at 0.5 h in series [3] worked out at 100%. In addition, the remaining at 0.75 h in series [9] turned out to be 100%. Further, the remaining at 0.25 h in series [12] was 100%. Moreover, in [13], the remaining at 1 h was found to be 99%. This compound gave a logP in [14] of 0.11.
With `Cc1cc(C)c(-c2c3nc(c(-c4ccc(C(=O)NCCCCC(=O)N(CCCN)CCCCNCCCN)cc4)c4ccc([nH]4)c(-c4c(C)cc(C)cc4C)c4nc(c(-c5ccc(C(=O)NCCCCC(=O)N(CCCN)CCCCNCCCN)cc5)c5ccc2[nH]5)C=C4)C=C3)c(C)c1`, the Activity was 30% with Escherichia coli [2]; 71% with Escherichia coli [4]; 30% in the series on Escherichia coli [5]; 29% with Escherichia coli [6]; 30% in the series with Escherichia coli [7]; 70% in the series with Escherichia coli [8]. Also, the Activity in the series with Escherichia coli [10] was determined as 28%; with Escherichia coli [15] it was 72%; with Escherichia coli [16], 28%; in the series on Escherichia coli [17], 70%; in the series on Escherichia coli [18] it was 70%; with Escherichia coli [19], 72%. For the same compound, the result in series [20] was Active. For the same compound, the remaining at 0.5 h in series [3] came out at 99%. In series [9], the remaining at 0.75 h was 99%. The remaining at 0.25 h in [12] is 100%. For the same compound, in series [13], the remaining at 1 h is 98%. The logP in series [14] was 0.07.
